The assay concerns the target Sodium channel protein type 5 subunit alpha (Homo sapiens, UniProt Q14524). The assay is described as follows: Inhibition of human Nav1.5 expressed in HEK293 cells assessed as inward peak current by ion-works quattro patch clamp electrophysiology method. It counts as cell-based. In short, it runs like this:
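Stable HEK293 line expressing human NaV1.5, recorded by population patch clamp on the IonWorks Quattro.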
In general terms: Patch clamp records ionic current or voltage across a cell membrane.

This is an account of results in ChEMBL document CHEMBL3797186, “Single Residue Substitutions That Confer Voltage-Gated Sodium Ion Channel Subtype Selectivity in the NaV1.7 Inhibitory Peptide GpTx-1” (J Med Chem, 2016).

Positions of bridges follow the written chain, without caps; N, C: chain ends. Residues, ends and D or L forms follow the SMILES beside them. Some results are limits rather than exact numbers.

Sodium channel protein type 5 subunit alpha, sequence (Q14524 whole entry): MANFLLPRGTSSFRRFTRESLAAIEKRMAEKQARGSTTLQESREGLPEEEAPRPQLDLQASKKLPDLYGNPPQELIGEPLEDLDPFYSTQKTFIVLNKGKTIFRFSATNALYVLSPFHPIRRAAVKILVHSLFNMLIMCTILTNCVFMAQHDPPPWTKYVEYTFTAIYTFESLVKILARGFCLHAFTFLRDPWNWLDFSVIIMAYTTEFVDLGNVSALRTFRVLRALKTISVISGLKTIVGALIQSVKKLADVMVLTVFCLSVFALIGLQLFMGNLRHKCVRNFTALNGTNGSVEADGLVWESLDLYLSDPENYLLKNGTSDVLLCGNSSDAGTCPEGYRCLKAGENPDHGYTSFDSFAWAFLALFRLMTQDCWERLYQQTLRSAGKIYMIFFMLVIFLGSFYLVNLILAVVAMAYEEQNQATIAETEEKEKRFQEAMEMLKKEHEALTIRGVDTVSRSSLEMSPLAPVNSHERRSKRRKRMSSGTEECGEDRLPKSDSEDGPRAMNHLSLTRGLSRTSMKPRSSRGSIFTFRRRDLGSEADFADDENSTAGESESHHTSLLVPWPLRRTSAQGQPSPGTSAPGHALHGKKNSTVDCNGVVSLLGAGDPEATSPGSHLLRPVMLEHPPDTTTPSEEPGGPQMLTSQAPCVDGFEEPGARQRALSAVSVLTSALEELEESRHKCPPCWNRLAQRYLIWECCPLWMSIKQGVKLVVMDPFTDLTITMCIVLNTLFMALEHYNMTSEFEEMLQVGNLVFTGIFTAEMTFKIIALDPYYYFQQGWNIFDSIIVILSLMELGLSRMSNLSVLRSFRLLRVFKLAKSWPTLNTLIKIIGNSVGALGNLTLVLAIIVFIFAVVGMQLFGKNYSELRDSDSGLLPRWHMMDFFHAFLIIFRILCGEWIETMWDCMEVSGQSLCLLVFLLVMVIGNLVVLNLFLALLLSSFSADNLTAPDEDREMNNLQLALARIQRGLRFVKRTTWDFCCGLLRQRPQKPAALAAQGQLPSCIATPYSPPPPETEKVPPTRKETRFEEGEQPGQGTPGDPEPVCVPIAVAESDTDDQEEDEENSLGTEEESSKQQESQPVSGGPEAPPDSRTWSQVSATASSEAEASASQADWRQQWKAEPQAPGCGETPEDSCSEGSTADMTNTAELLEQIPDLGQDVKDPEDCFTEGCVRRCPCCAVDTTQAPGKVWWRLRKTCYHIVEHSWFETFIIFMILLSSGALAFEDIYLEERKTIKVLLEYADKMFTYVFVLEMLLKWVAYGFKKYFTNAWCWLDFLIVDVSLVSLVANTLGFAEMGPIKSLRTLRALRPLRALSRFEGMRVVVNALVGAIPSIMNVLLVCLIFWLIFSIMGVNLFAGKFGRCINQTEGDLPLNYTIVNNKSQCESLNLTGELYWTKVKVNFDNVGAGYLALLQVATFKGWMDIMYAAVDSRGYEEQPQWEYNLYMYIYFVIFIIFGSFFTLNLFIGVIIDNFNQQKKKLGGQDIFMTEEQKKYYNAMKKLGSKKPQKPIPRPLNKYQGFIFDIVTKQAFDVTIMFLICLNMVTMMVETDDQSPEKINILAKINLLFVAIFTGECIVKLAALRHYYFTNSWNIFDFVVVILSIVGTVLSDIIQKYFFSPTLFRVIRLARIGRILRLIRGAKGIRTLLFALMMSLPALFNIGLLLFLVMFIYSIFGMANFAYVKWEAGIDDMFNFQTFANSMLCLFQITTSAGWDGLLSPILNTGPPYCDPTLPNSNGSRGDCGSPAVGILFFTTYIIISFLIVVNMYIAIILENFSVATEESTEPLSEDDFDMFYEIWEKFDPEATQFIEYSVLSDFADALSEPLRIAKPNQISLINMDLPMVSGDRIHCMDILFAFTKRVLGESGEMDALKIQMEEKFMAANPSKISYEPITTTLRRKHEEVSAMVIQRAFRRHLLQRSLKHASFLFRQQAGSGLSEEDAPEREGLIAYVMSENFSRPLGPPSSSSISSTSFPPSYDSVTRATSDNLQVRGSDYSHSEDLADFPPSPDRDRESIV

By IC50 is commonly meant the concentration that gives 50% inhibition. In the case of `CC[C@H](C)[C@@H]1NC(=O)[C@@H]2CSSC[C@@H]3NC(=O)[C@H](C(C)C)NC(=O)[C@H](CC(C)C)NC(=O)[C@H](CC(N)=O)NC(=O)[C@@H]4CCCN4C(=O)[C@H](CCCNC(=N)N)NC(=O)[C@H](CSSC[C@H](NC(=O)[C@@H](N)CC(=O)O)C(=O)N[C@@H](CC(C)C)C(=O)NCC(=O)N[C@@H](Cc4ccccc4)C(=O)N[C@@H](CCC(=O)O)C(=O)N[C@@H](CCCNC(=N)N)C(=O)N[C@@H](CCCCN)C(=O)N2)NC(=O)[C@H](CSSC[C@@H](C(=O)N[C@@H](CCCCN)C(=O)N[C@@H](Cc2ccc(O)cc2)C(=O)N[C@H](C(=O)N[C@@H](Cc2ccccc2)C(N)=O)C(C)C)NC(=O)[C@H](Cc2c[nH]c4ccccc24)NC(=O)[C@H](CCCCN)NC(=O)[C@H](Cc2cnc[nH]2)NC(=O)[C@H]([C@@H](C)O)NC(=O)[C@H](CCCNC(=N)N)NC(=O)[C@H](CO)NC3=O)NC(=O)[C@H](CCCCN)NC(=O)[C@H](CC(=O)O)NC(=O)[C@H](CC(N)=O)NC(=O)[C@H](CC(=O)O)NC(=O)[C@@H]2CCCN2C1=O` (H-DCLGFERKCIPDNDKCCRPNLVCSRTHKWCKYVF-NH2; disulfide 2-17, 9-23, 16-30), the half-maximal inhibitory concentration (IC50) was above 5 µM.

As to `CC[C@H](C)[C@@H]1NC(=O)[C@@H]2CSSC[C@@H]3NC(=O)[C@H](C(C)C)NC(=O)[C@H](CC(C)C)NC(=O)[C@H](CC(N)=O)NC(=O)[C@@H]4CCCN4C(=O)[C@H](CCCNC(=N)N)NC(=O)[C@H](CSSC[C@H](NC(=O)[C@@H](N)CCCCN)C(=O)N[C@@H](CC(C)C)C(=O)NCC(=O)N[C@@H](Cc4ccccc4)C(=O)N[C@@H](CCSC)C(=O)N[C@@H](CCCNC(=N)N)C(=O)N[C@@H](CCCCN)C(=O)N2)NC(=O)[C@H](CSSC[C@@H](C(=O)N[C@@H](CCCCN)C(=O)N[C@@H](Cc2ccc(O)cc2)C(=O)N[C@H](C(=O)N[C@@H](Cc2ccccc2)C(N)=O)C(C)C)NC(=O)[C@H](Cc2c[nH]c4ccccc24)NC(=O)[C@H](CCCCN)NC(=O)[C@H](Cc2cnc[nH]2)NC(=O)[C@H]([C@@H](C)O)NC(=O)[C@H](CCCNC(=N)N)NC(=O)[C@H](CO)NC3=O)NC(=O)[C@H](CCCCN)NC(=O)[C@H](CC(=O)O)NC(=O)[C@H](CC(N)=O)NC(=O)[C@H](CC(=O)O)NC(=O)[C@@H]2CCCN2C1=O` (H-KCLGFMRKCIPDNDKCCRPNLVCSRTHKWCKYVF-NH2; disulfide 2-17, 9-23, 16-30), the IC50 is above 5 µM.

`CC[C@H](C)[C@@H]1NC(=O)[C@@H]2CSSC[C@@H]3NC(=O)[C@H](C(C)C)NC(=O)[C@H](CC(C)C)NC(=O)[C@H](CC(N)=O)NC(=O)[C@@H]4CCCN4C(=O)[C@H](CCCNC(=N)N)NC(=O)[C@H](CSSC[C@H](NC(=O)[C@@H](N)CC(=O)O)C(=O)N[C@@H](CC(C)C)C(=O)NCC(=O)N[C@@H](Cc4ccccc4)C(=O)N[C@@H](CCSC)C(=O)N[C@@H](CCCNC(=N)N)C(=O)N[C@@H](CCC(=O)O)C(=O)N2)NC(=O)[C@H](CSSC[C@@H](C(=O)N[C@@H](CCCCN)C(=O)N[C@@H](Cc2ccc(O)cc2)C(=O)N[C@H](C(=O)N[C@@H](Cc2ccccc2)C(N)=O)C(C)C)NC(=O)[C@H](Cc2c[nH]c4ccccc24)NC(=O)[C@H](CCCCN)NC(=O)[C@H](Cc2cnc[nH]2)NC(=O)[C@H]([C@@H](C)O)NC(=O)[C@H](CCCNC(=N)N)NC(=O)[C@H](CO)NC3=O)NC(=O)[C@H](CCCCN)NC(=O)[C@H](CC(=O)O)NC(=O)[C@H](CC(N)=O)NC(=O)[C@H](CC(=O)O)NC(=O)[C@@H]2CCCN2C1=O` (H-DCLGFMRECIPDNDKCCRPNLVCSRTHKWCKYVF-NH2; disulfide 2-17, 9-23, 16-30): the IC50 was above 5 µM.

Take `CC[C@H](C)[C@@H]1NC(=O)[C@@H]2CSSC[C@@H]3NC(=O)[C@H](C(C)C)NC(=O)[C@H](CC(C)C)NC(=O)[C@H](CC(N)=O)NC(=O)[C@@H]4CCCN4C(=O)[C@H](CCCNC(=N)N)NC(=O)[C@H](CSSC[C@H](NC(=O)[C@@H](N)CC(=O)O)C(=O)N[C@@H](CC(C)C)C(=O)N[C@@H](CCC(=O)O)C(=O)N[C@@H](Cc4ccccc4)C(=O)N[C@@H](CCSC)C(=O)N[C@@H](CCCNC(=N)N)C(=O)N[C@@H](CCCCN)C(=O)N2)NC(=O)[C@H](CSSC[C@@H](C(=O)N[C@@H](CCCCN)C(=O)N[C@@H](Cc2ccc(O)cc2)C(=O)N[C@H](C(=O)N[C@@H](Cc2ccccc2)C(N)=O)C(C)C)NC(=O)[C@H](Cc2c[nH]c4ccccc24)NC(=O)[C@H](CCCCN)NC(=O)[C@H](Cc2cnc[nH]2)NC(=O)[C@H]([C@@H](C)O)NC(=O)[C@H](CCCNC(=N)N)NC(=O)[C@H](CO)NC3=O)NC(=O)[C@H](CCCCN)NC(=O)[C@H](CC(=O)O)NC(=O)[C@H](CC(N)=O)NC(=O)[C@H](CC(=O)O)NC(=O)[C@@H]2CCCN2C1=O` (H-DCLEFMRKCIPDNDKCCRPNLVCSRTHKWCKYVF-NH2; disulfide 2-17, 9-23, 16-30): the IC50 is above 5 µM.

For `CSCC[C@@H]1NC(=O)[C@H](Cc2ccccc2)NC(=O)CNC(=O)[C@H](CC(C)C)NC(=O)[C@@H](NC(=O)[C@@H](N)CC(=O)O)CSSC[C@@H]2NC(=O)[C@@H]3CSSC[C@@H](C(=O)N[C@@H](CCCCN)C(=O)N[C@@H](Cc4ccc(O)cc4)C(=O)N[C@H](C(=O)N[C@@H](Cc4ccccc4)C(N)=O)C(C)C)NC(=O)[C@H](Cc4c[nH]c5ccccc45)NC(=O)[C@H](CCCCN)NC(=O)[C@H](Cc4cnc[nH]4)NC(=O)[C@H]([C@@H](C)O)NC(=O)[C@H](CCCNC(=N)N)NC(=O)[C@H](CO)NC(=O)[C@H](CSSC[C@H](NC(=O)[C@H](CCCCN)NC(=O)[C@H](CCCNC(=N)N)NC1=O)C(=O)N[C@@H](Cc1cnc[nH]1)C(=O)N1CCC[C@H]1C(=O)N[C@@H](CC(=O)O)C(=O)N[C@@H](CC(N)=O)C(=O)N[C@@H](CC(=O)O)C(=O)N[C@@H](CCCCN)C(=O)N3)NC(=O)[C@H](C(C)C)NC(=O)[C@H](CC(C)C)NC(=O)[C@H](CC(N)=O)NC(=O)[C@@H]1CCCN1C(=O)[C@H](CCCNC(=N)N)NC2=O` (H-DCLGFMRKCHPDNDKCCRPNLVCSRTHKWCKYVF-NH2; disulfide 2-17, 9-23, 16-30), the concentration for half-maximal inhibition (IC50) is above 5 µM.

With `CC[C@H](C)[C@@H]1NC(=O)[C@@H]2CSSC[C@@H]3NC(=O)[C@H](C(C)C)NC(=O)[C@H](CC(C)C)NC(=O)[C@H](CC(N)=O)NC(=O)[C@@H]4CCCN4C(=O)[C@H](CCCNC(=N)N)NC(=O)[C@H](CSSC[C@H](NC(=O)[C@@H](N)CC(=O)O)C(=O)N[C@@H](CC(C)C)C(=O)NCC(=O)N[C@@H](Cc4ccccc4)C(=O)N[C@@H](CCSC)C(=O)N[C@@H](CCCNC(=N)N)C(=O)N[C@@H](CCCCN)C(=O)N2)NC(=O)[C@H](CSSC[C@@H](C(=O)N[C@@H](CCCCN)C(=O)N[C@@H](Cc2ccc(O)cc2)C(=O)N[C@H](C(=O)N[C@@H](Cc2ccccc2)C(N)=O)C(C)C)NC(=O)[C@H](Cc2c[nH]c4ccccc24)NC(=O)[C@H](CCCCN)NC(=O)[C@H](Cc2cnc[nH]2)NC(=O)[C@H]([C@@H](C)O)NC(=O)[C@H](CCCNC(=N)N)NC(=O)[C@H](CO)NC3=O)NC(=O)[C@H](CCCCN)NC(=O)[C@H](CC(=O)O)NC(=O)[C@H](CC(N)=O)NC(=O)[C@H](CCCCN)NC(=O)[C@@H]2CCCN2C1=O` (H-DCLGFMRKCIPKNDKCCRPNLVCSRTHKWCKYVF-NH2; disulfide 2-17, 9-23, 16-30), the concentration for half-maximal inhibition (IC50) was above 4.7 µM.

Regarding `CC[C@H](C)[C@@H]1NC(=O)[C@@H]2CSSC[C@@H]3NC(=O)[C@H](C(C)C)NC(=O)[C@H](CC(C)C)NC(=O)[C@H](CC(N)=O)NC(=O)[C@@H]4CCCN4C(=O)[C@H](CCCNC(=N)N)NC(=O)[C@H](CSSC[C@H](NC(=O)[C@@H](N)CC(=O)O)C(=O)N[C@@H](CC(C)C)C(=O)NCC(=O)N[C@@H](Cc4ccccc4)C(=O)N[C@@H](CCSC)C(=O)N[C@@H](CCCNC(=N)N)C(=O)N[C@@H](CCCCN)C(=O)N2)NC(=O)[C@H](CSSC[C@@H](C(=O)N[C@@H](CCCCN)C(=O)N[C@@H](Cc2ccc(O)cc2)C(=O)N[C@H](C(=O)N[C@@H](Cc2ccccc2)C(N)=O)C(C)C)NC(=O)[C@H](Cc2c[nH]c4ccccc24)NC(=O)[C@H](CCC(=O)O)NC(=O)[C@H](Cc2cnc[nH]2)NC(=O)[C@H]([C@@H](C)O)NC(=O)[C@H](CCCNC(=N)N)NC(=O)[C@H](CO)NC3=O)NC(=O)[C@H](CCCCN)NC(=O)[C@H](CC(=O)O)NC(=O)[C@H](CC(N)=O)NC(=O)[C@H](CC(=O)O)NC(=O)[C@@H]2CCCN2C1=O` (H-DCLGFMRKCIPDNDKCCRPNLVCSRTHEWCKYVF-NH2; disulfide 2-17, 9-23, 16-30), the half-maximal inhibitory concentration (IC50) is above 5 µM.

As for `CC[C@H](C)[C@@H]1NC(=O)[C@@H]2CSSC[C@@H]3NC(=O)[C@H](C(C)C)NC(=O)[C@H](CC(C)C)NC(=O)[C@H](CC(N)=O)NC(=O)[C@@H]4CCCN4C(=O)[C@H](CCCNC(=N)N)NC(=O)[C@H](CSSC[C@H](NC(=O)[C@@H](N)CC(=O)O)C(=O)N[C@@H](CC(C)C)C(=O)NCC(=O)N[C@@H](Cc4ccccc4)C(=O)N[C@@H](CCSC)C(=O)N[C@@H](CCCNC(=N)N)C(=O)N[C@@H](CCCCN)C(=O)N2)NC(=O)[C@H](CSSC[C@@H](C(=O)N[C@@H](CCCCN)C(=O)N[C@@H](Cc2ccc(O)cc2)C(=O)N[C@H](C(N)=O)C(C)C)NC(=O)[C@H](Cc2c[nH]c4ccccc24)NC(=O)[C@H](CCCCN)NC(=O)[C@H](Cc2cnc[nH]2)NC(=O)[C@H]([C@@H](C)O)NC(=O)[C@H](CCCNC(=N)N)NC(=O)[C@H](CO)NC3=O)NC(=O)[C@H](CCCCN)NC(=O)[C@H](CC(=O)O)NC(=O)[C@H](CC(N)=O)NC(=O)[C@H](CC(=O)O)NC(=O)[C@@H]2CCCN2C1=O` (H-DCLGFMRKCIPDNDKCCRPNLVCSRTHKWCKYV-NH2; disulfide 2-17, 9-23, 16-30), the IC50 was above 5 µM.
